Results taken from ChEMBL document CHEMBL4706681, “New 2-Pyrazoline and Hydrazone Derivatives as Potent and Selective Monoamine Oxidase A Inhibitors” (J Med Chem, 2021).
The source made the active and inactive calls. The rule behind the calls is not given here.

Columns and labels:
[1] = Ex vivo inhibition of MAOA in CD1 mouse brain homogenates assessed as MAOA level at 1 mg/kg, po administered via gavage for 7 days and measured 1 hr post last dose by monoamine oxidase assay (reference value: 0.39 +/- 0.04 nmol/min/mg); type: functional; conditions: time 7 day
[2] = Ex vivo inhibition of MAOA in CD1 mouse brain homogenates assessed as 5-HT levels at 10 mg/kg, po administered via gavage for 7 days and measured 1 hr post last dose by ELISA kit method (reference value: 0.78 +/- 0.01 ug/g); type: functional; conditions: time 7 day
[3] = Ex vivo inhibition of MAOA in CD1 mouse brain homogenates assessed as MAOA level at 3 mg/kg, po administered via gavage for 7 days and measured 1 hr post last dose by monoamine oxidase assay (reference value: 0.39 +/- 0.04 nmol/min/mg); type: functional; conditions: time 7 day
[4] = Cytotoxicity against human HepG2 cells assessed as cell viability at 7.5 uM incubated for 2 hrs by MTT assay relative to control; type: cell-based; conditions: read-out: Activity
Outline: (§1)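 HepG2 human hepatoma cells; viability read by MTT assay, with 0.1% DMSO as vehicle control. Viability given as % of control, mean ± SEM (n = 3); p < 0.05 taken as significant.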

[5] = target: T1, Amine oxidase [flavin-containing] A (Homo sapiens, UniProt P21397); experiment: Reversible inhibition of human MAO-A assessed as residual enzyme activity at 4 fold IC50 incubated for 15 mins and measured 24 hrs post dialysis by dialysis method relative to control; conditions: 24.25 h, time 1455 min
T1 sequence (P21397 whole entry): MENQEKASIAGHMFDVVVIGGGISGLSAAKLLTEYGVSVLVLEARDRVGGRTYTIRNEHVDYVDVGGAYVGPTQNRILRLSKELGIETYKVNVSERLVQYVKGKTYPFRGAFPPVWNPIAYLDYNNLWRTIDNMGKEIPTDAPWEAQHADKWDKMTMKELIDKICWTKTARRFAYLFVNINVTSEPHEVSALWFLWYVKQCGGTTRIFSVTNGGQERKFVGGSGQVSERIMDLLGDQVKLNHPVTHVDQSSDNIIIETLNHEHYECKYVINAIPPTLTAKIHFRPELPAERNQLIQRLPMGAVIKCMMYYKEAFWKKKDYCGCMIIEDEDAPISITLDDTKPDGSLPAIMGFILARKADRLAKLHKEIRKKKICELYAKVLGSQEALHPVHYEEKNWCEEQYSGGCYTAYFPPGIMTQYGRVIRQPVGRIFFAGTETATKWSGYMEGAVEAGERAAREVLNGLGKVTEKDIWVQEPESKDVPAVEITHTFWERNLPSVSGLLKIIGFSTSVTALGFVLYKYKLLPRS
Outline: (§2)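 Dialysed (MWCO 12 000) at 4 °C for 24 h against 100 mM potassium phosphate pH 7.4, 5% sucrose, buffer changed twice. Dialysed and undialysed mixtures assayed together; residual activity from triplicates.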

[6] = target: T2, Amine oxidase [flavin-containing] B (Homo sapiens, UniProt P27338); experiment: Reversible inhibition of human MAO-B assessed as residual enzyme activity at 4 fold IC50 incubated for 15 mins and measured before dialysis relative to control; outline: as §2
T2 sequence (P27338 whole entry): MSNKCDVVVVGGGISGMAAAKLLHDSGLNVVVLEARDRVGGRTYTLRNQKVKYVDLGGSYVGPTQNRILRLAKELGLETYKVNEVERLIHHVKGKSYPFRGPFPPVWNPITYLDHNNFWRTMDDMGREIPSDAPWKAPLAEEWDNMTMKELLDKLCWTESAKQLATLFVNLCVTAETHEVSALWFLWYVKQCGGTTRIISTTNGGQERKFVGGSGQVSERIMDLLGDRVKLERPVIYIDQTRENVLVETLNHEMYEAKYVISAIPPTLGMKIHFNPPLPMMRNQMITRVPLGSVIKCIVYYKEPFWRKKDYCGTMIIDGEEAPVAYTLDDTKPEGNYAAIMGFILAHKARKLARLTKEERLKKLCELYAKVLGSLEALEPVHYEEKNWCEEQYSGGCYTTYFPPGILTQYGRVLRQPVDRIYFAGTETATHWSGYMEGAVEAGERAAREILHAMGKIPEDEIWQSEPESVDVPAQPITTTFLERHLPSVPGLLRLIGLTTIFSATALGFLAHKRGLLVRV

[7] = Ex vivo inhibition of MAOA in CD1 mouse brain homogenates assessed as inhibition of 5-HT deamination by measuring 5-HIAA metabolite levels by using at 1 mg/kg, po administered via gavage for 7 days and measured 1 hr post last dose by HPLC analysis (reference value: 0.33 +/- 0.02 ug/g); type: functional; conditions: time 7 day
[8] = Ex vivo inhibition of MAOA in CD1 mouse brain homogenates assessed as MAOA level at 10 mg/kg, po administered via gavage for 7 days and measured 1 hr post last dose by monoamine oxidase assay (reference value: 0.39 +/- 0.04 nmol/min/mg); type: functional; conditions: time 7 day
[9] = Ex vivo inhibition of MAOA in CD1 mouse brain homogenates assessed as 5-HT levels at 3 mg/kg, po administered via gavage for 7 days and measured 1 hr post last dose by ELISA kit method (reference value: 0.78 +/- 0.01 ug/g); type: functional; conditions: time 7 day
[10] = Ex vivo inhibition of MAOA in CD1 mouse brain homogenates assessed as 5-HT levels at 1 mg/kg, po administered via gavage for 7 days and measured 1 hr post last dose by ELISA kit method (reference value: 0.78 +/- 0.01 ug/g); type: functional; conditions: time 7 day
[11] = Cytotoxicity against human HepG2 cells assessed as cell viability at 30 uM incubated for 2 hrs by MTT assay relative to control; type: cell-based; conditions: read-out: Activity; outline: as §1
[12] = target: T2, Amine oxidase [flavin-containing] B; experiment: Reversible inhibition of human MAO-B assessed as residual enzyme activity at 4 fold IC50 incubated for 15 mins and measured 24 hrs post dialysis relative to control; conditions: 24.25 h, time 1455 min; outline: as §2
[13] = target: T1, Amine oxidase [flavin-containing] A; experiment: Reversible inhibition of human MAO-A assessed as residual enzyme activity at 4 fold IC50 incubated for 15 mins and measured before dialysis by dialysis method relative to control; outline: as §2
[14] = Cytotoxicity against human HepG2 cells assessed as cell viability at 15 uM incubated for 2 hrs by MTT assay relative to control; type: cell-based; conditions: read-out: Activity; outline: as §1
[15] = Ex vivo inhibition of MAOA in CD1 mouse brain homogenates assessed as inhibition of 5-HT deamination by measuring 5-HIAA metabolite levels by using at 3 mg/kg, po administered via gavage for 7 days and measured 1 hr post last dose by HPLC analysis (reference value: 0.33 +/- 0.02 ug/g); type: functional; conditions: time 7 day
[16] = Ex vivo inhibition of MAOA in CD1 mouse brain homogenates assessed as assessed as inhibition of dopamine deamination by measuring DOPAC metabolite levels at 30 mg/kg, po administered as single acute dose via gavage and measured after 1 hr by HPLC analysis (reference value: 1.22 +/- 0.2 ug/g); type: functional
[17] = Ex vivo inhibition of MAOA in CD1 mouse brain homogenates assessed as inhibition of 5-HT deamination by measuring 5-HIAA metabolite levels by using at 10 mg/kg, po administered via gavage for 7 days and measured 1 hr post last dose by HPLC analysis (reference value: 0.33 +/- 0.02 ug/g); type: functional; conditions: time 7 day
Mus musculus = experiment: Antidepressant-like activity in CD1 mouse assessed as reduction in immobility time at 20 mg/kg, po administered via gavage as single dose measured after 1 hr by Porsolt-forced swim test; type: functional, organism-based

SMILES	Activity [1]	Activity [2]	Activity [3]	viability at 2 h, 7.5 µM [4]	Activity [5]	Activity [6]	Activity [7]	Activity [8]	Activity [9]	Activity [10]	viability at 2 h, 30 µM [11]	Activity [12]	Activity [13]	viability at 2 h, 15 µM [14]	Activity [15]	Activity [16]	Activity [17]	Activity (Mus musculus)
COc1ccc(C2=NN(C(=O)Cn3c(=O)oc4ccc(C)cc43)C(c3cccc(OC)c3OC)C2)cc1 (centres undefined)	0.39 nmol/min/mg	0.99 µg/g	0.34 nmol/min/mg	101%	92.55%	74.19%	0.32 µg/g	0.27 nmol/min/mg	0.85 µg/g	0.8 µg/g	84.9%	94.16%	22.16%	99.6%	0.3 µg/g	1.25 µg/g	0.29 µg/g	
O=C(NCCN1CCOCC1)c1ccc(Cl)cc1 [MOCLOBEMIDE]	0.41 nmol/min/mg	0.82 µg/g	0.41 nmol/min/mg	90.8%	93.77%	88%	0.33 µg/g	0.4 nmol/min/mg	0.79 µg/g	0.78 µg/g	86%	89.55%	36%	88.5%	0.32 µg/g		0.3 µg/g	Active
